Experimental findings from the RNAGym collection of RNA variant scans (doi:10.1126/science.aae0568) are described below.

Fewer inactive variants are shown than the library holds. Where only a bound is given, the exact number is not on record here.

The chains are these.
B1: tRNA (parent)
chain: GUUCCGUUGGCGUAAUGGUAACGCGUCUCCCUCCUAAGGAGAAGACUGCGGGUUCGAGUCCCGUACGGAACG

Variants of B1 are the subject of this data set. As to the kind of experiment: yeast fitness relative to wild type (ratio to wild type); higher = fitter; tRNA-Arg(CCU), competitive growth, 37 C, YPD. In short, it runs like this:
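Genotype frequency changes were the basis for Darwinian fitness relative to wild type. The frequencies came from 100-nucleotide paired-end sequencing of gene amplicons from the start population and each end population of pooled yeast strains with tRNA-Arg(CCU) gene variants at the native locus. Competition ran in YPD at 37°C for 24 hours in six replicates, genotypes needed ≥ 100 starting reads, and estimates < 0.5 were set to 0.5.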
GUUCCGAUGGCGUAAUAGUAACGCGUCUCCCUCCUAAGGAGAAGACUGCGGGUUCGAGUCCCGUACGGAACG: the yeast fitness amounted to 0.731.
Take GUUCCGAUGGCGUAAUGGUAACGCGUCUCCCUCCUAAGGACAAGACUGCGGGUACGAGUCCCGUACGGAACG: the yeast fitness is 0.588.
As to GUUCCGAUGGCAUAAUGGUAACGCGUCUCCCUCCUAAGGAGAAGACUGCGGGUUCGAGUCCCGAACGGAACG, the yeast fitness is not above 0.5.
In the case of GUUCCGAUGGCGUAAUGGUAACGCGUUUCCCUCCUAAGGAGAAGACUGCGGCUUCGAGUCCCGUACGCAACG, the yeast fitness was not above 0.5.
As for GUUCCGAUGGCGUAAUGGUAACGCGUCUCCCUCCUAAGCAGACCACCGCGGGUUCGAGUCUCGUACGGAACG, the yeast fitness was not above 0.5.
Turning to GUUCCGAUGGCGUAAUGGUAACGCGUCUCCCUCCUAAGGAGAAGACUGCGGGUUCGAGUCACGUACGGAACG, the yeast fitness was found to be 0.603.
On to GUUCCGAUCGCAUAAUCGUAACGCGUCUCCCUCCUAAGGAGAAGACUACGGGUUCGAGUCCCGUACGGAACG, for which the yeast fitness is not above 0.5.
For GUUCCGAUCGCGUAAUCGUAACGCGUCUCCCUCAUAAGGAGAAAAUUGCGGGUUCGAGUCCCGUACGAAACG, the yeast fitness is not above 0.5.
For the variant GUUCCGAUGGCGUAAUGGUAACGCGUCUCCCUCCUAAGGAGAAGACUGCGGAUUCGAGUCCCGUACGGAACG, the yeast fitness worked out at 0.582.
As for GUUCCGAUGACGUGAUGGUAACGCGUCUCCCUCCUAAGGACUAGAAUGCGGGUUCGAGUCGCGUACGGAACG, the yeast fitness is not above 0.5.
With GUUCCGAUGGCGUAAUGGUAACGCGCCUCCCUCCUAAGGAGAAGACUGCGGGUUCGAGUCCCGAACGGAACG the figure was not above 0.5; with GUUCCGAUGGCGUAAAGGUAGCGCGUCUGCCUCAUAAGGAGAAGACUGCGGGUUCGAGUCCCGUUUGGAACG, not above 0.5; with GUUCCGAUGGCGUAAUGGUAACGCGUCUCCCUCCUAAGGAGAACACUGCGGGUUCGAGUCCCAUACGGAACG, not above 0.5.
For the variant GUUCCGAUGGCGUAACGGUAACGGGUCUCGCUCCUUAGGAGAAGACUGCGGGUUCGAGUCCCGUACGGAACG, the yeast fitness was not above 0.5.
GUUCCGAUGGCGUAACGGUAACGCGUCUCCCUCCUAAGGAGAAGACUGCGGGUUCGAGUCCCGUUCGGAACG: the yeast fitness was 0.688.
For the variant GUUCCGAUGGCGUAAUGGUAACGCGUCUCCCUCCUAAGGAGAAGAAUGCGGGUUCGAGUCCCGUACGUAACG, the yeast fitness was not above 0.5.
With GUUCCGAUGGCAUAAUGUUAACGCGUCUCCUUCCUAAGGAGAAGACUGGGGGUUCGAGUCCCGUACGGAACG the figure was not above 0.5; with GUUCCGAUGGCGUAAUAGUAACGCGUCUUCCUCCUAAGGAGAAGACUGCGGGUUCGAGUCCCGUACGGAACG, not above 0.5; with GUUCCGAUGGCGUAAUGGUAACGCGUCUCCCUCCUAAGGAGAAGACUGCGGGUUCAAGUCCCGUACGGAACG, 0.673.
With GUUCCGAUGACGUAAUGGUAACGCGUCUCCCUCCUAAGGAGAAGACUGCGGGUUCGAGUUCCGUACGGAACG the figure was 0.607; with GUUCCGAUGGCGUAAUGGUAACGCGUCUACCUCCUAAGGAGAAGACUGCGGGUUCGAGUCCCGUCCGGAACG, not above 0.5; with GUUCCGAUGGCGUAAUGGUAACGCGUCUCCCUCCUAAGGAGAAGACUGCGGGUUCGAGUCCCGUACUGAACG, 0.771.
Turning to GUUCCGAUGGCGUAAUGGUAACCCGUCUCCUUCCUAAGGAGAAGACUGCGGGUUCGAGUCCCGUACGGAACG, the yeast fitness was not above 0.5.
Turning to GUUCCGAUGGCGUAAUGGUAACGCUUCUCCCACCUAAGGAAAAGACUGCGGGUUCGAGUCUCGUACGGAACG, the yeast fitness was 0.589.
With GUUCCGAUGGCGUAAUGAUAACGCGUCUGCCUCCUAGGGAGAAGACUGCGGGUUCGAGUACGGUACGGAACG the figure was not above 0.5.
As to GUUCCGAUGGCGUAAUGGUAACGCGUCUACCUCCUAAGGAGAAGACUGCGGGUUCGAGUCCCGUACGGAACG, the yeast fitness turned out to be 0.73.
In the case of GUUCCGAUGGCGUAAUGGUAACGCGUCUCCCUCCUAAGGAGAAGACUGCGGGUUAGAGUCCCGUCCGGAACG, the yeast fitness was not above 0.5.
For the variant GUUCCGAUGACGUAAUGGUAACGCGUCUCCCUCCUAAGGACUAGAAUGCGGGUUCGAGUCCCGUACGGAACG, the yeast fitness was not above 0.5.
Next, GUUCCGAUGGCGUAAUGGUAACGCGUUUCCCUCCUAAGGAGAAGACUGCGGGUUCGUGUCCCGUCCGGAACG: not above 0.5; GUUCCGAUGACGUAAUGGUAACGCGUCUCCCUCCUAGGGACUAGAAUGCGGGUUCGAGUCGCGUACGGAACG: 0.738; GUUCCGAUGGCGUAAUGGUAACGCGUAUCCCUCCUAAGGAGAAGACUGCGGGUUCGAGUCCCGUAUGGAACG: not above 0.5.
As to GUUCCGAUGGCGUAAUGGUAACGCGUCUCCUUCCUAAGGAGAAGACUGCGGGUUCGAGUCCCGUACGGAACG, the yeast fitness was 0.683.
With GUUCCGAUGGCGUAAUCGUAACGGGUCUACCUCCUAAGGAGAAGACUGCGGGUUCGACUCCCGUACGGCACG the figure was not above 0.5.
As for GUUCCGAUGGCAUAAUGGUAACGCGUAUCCCUCCUAAGGAGAAGACUGCGGGUUCGAGUCCCGUACGGAACG, the yeast fitness is not above 0.5.
For the variant GUUCCGACGGCGUAAUGGUAACGCGUCUUCCUCCUAAGGAGAAGACUGCGGGUUCGAGUCCCGUACGGAACG, the yeast fitness was not above 0.5.
Regarding GUUCCGAUGGCGUAAUGGUAACGCGUCUCCCUCCUAAGGAGAAGACUGCGGGUUUGAGUCACGUACGGAACG, the yeast fitness is 0.508.
In the case of GUUCCGAUGGCGUAAUGGGAACGCGUCUCCCUCCUAAGGAGAAGACUGCGGGUUCGAGUCCCGUACGGAGCG, the yeast fitness was not above 0.5.
Regarding GUUCCGAGGGCGUAAUGGUAACGCGUCUCCCUCCUAAGGAGAAGACUGCGGGUUCGAGUCCCGUACGGCACG, the yeast fitness is not above 0.5.
With GUUCCGAUGGCGUAAUGGUAACACGUCUCCCUCCUAAGGAGGAGACUGCGGGUUCGAGUCCUGUACGGAACG the figure was not above 0.5; with GUUCCGAUGGCAUAAUGGUAACGCGUCUCCCUCCUAAGGAGAAGACUGUGGGUUCGAGUCCGGUACGGAACG, not above 0.5; with GUUCCGAUGGCGUAAUGGUAACGCGUCUCUCUUCUAAGGAGAAGAUUGCGGGUUCGAGUCCCGUACGGAACG, not above 0.5.
Regarding GUUCCGAUCGCGUGAUCGUAACGCGUCUCCCUCCUAAGGAGAAGACUACGGGUUCGAGUCCCGUACGGAACG, the yeast fitness was not above 0.5.
As for GUUCCGAUGGCGUAAUGGUAACGCGUCUCCCUCCUAAGGAGAAGACUGCGGCUUCAAGUCCCGUACGGAACG, the yeast fitness amounted to 0.554.
With GUUCCGAUGGCGUAACGGUAUCGCGACUCCCUCCUAAGGAGAAGACUGCGGGUUCGAGUCCCGUACGGAACG the figure was 0.537.
As to GUUCCGAUGGCGUAAUGGUAACGCGUCUCCCUCAUAAGGAGAAAAUUGCGGGUUCGAGUCCCGUACGGACCG, the yeast fitness was not above 0.5.
As for GUUCCGAUGGCGUAAUGGUAACGCGUCUACCUCCUAAGGAGAAGACCGCGGGUUCGAAUCGCGUACGGAUCG, the yeast fitness was found to be 0.588.
With GUUCCGAUGGCGUAAUGGUAACGCGUCUACCUCCUAAGGAGAAGACUGCCGGUCCGAGUCCCGUACGGAACG the figure was not above 0.5; with GUUCCGAUGGCGUAACAGUAACGCGUCUUCAUCCUAAGGAGAAGACUGCGGGUUCGAAUCCCGUACGGAACG, not above 0.5.
Consider GUUCCGAUGGCGUAAUAGUAACGCGUCUCACUCCUAAGGAGAAGACUGCGGGUUCGAGUCCCGUCCGGAACG, for which the yeast fitness is not above 0.5.
Next, GUUCCGAUGGCGUAAUGGUAACGCGUCUCGCUCCUAAGGAGAAGACUGCGGGUUCGUAUCCCGUACGGAACG: not above 0.5; GUUCCGAUGGCGUAAUGGCAACGCGUGUCCCUCCUAAGGAGAUGACAGCGGGUUCGAGUCCCGUUCCGAACG: not above 0.5.
As for GUUCCGAUGGCGUAAUGGUAACCCGUCUCCCUGCUAAGGAGAAGAUUGCGGGUUCGAGUCCCGCACGGAACG, the yeast fitness amounted to 0.579.
As to GUUCCGAAGCCGUAAUGGUAACGCGUGUCCCUCGUAAGGAGAAGCCUGCGGGUUCGAGUCCCGUACGUAACG, the yeast fitness is not above 0.5.
Next, GUUCCGAUGGCGUAAUGGUAACGCGUCUCCCUCGUAAGGAGAAGACUGCGGGUUCGAGUCCCGUAUGGAACG: not above 0.5; GUUCCGAUGGCGUAAUGGUAACGCGUCUUCCUCCUAAGGAGAAGACUGCGGGUUCGCGUCCCGUACGGAACG: not above 0.5; GUUCCGAUGGCGUAAUGGUAACGCGUCUCCCUCCUAAGGAGAAGACUGCGGGUUCGAGUCCGGUACGGAACG: 0.63.
With GUUCCGAUGGCGUAAUGGUAACGCGGCUCCCGCCUAAGGAGUAGGCUGCGGGUUCGAGUCCCGUACGGUACG, the yeast fitness was not above 0.5.
Next, GUUCCGAUGCCGUAAUGGUAAUGCGUGUCCCUCCUAAGGAGAAGACUGCGGGUUCGAGUCAUGUUCGGCACG: not above 0.5.
Regarding GUUCCGAUGGCGUAAUGCUAAUGUGUCUCCCUCCUAAGGAGAAGACUGCGGGUUCGAGUUCCGUACGGAACG, the yeast fitness was not above 0.5.
Turning to GUUCCGAUGGCCUAAUGGUGACGCGUCUCCCUCUUAAGGAGAAGACUGGGGGUUCGAGUCCCGUACGGAACG, the yeast fitness is not above 0.5.
With GUUCCGAUCGCGUAAUCGUAACGCGUCUCCCUCCUAAGGAGAAGACUACGGGUUCGAGUCCCAUACGGAACG the figure was 0.584; with GUUCCGAUGGCGUAAUGGUAACGCGUUUUCCUCCUAAGGAGAAGACUGCGGGUUCGAAUCCCGUACGAAACG, not above 0.5.
As for GUUCCGAUAGCGAAAUGGUAACGCGUCUCCCUCCUAAGGAGAGGACUGCGGGUUCAAGUCCCGUACGGAACG, the yeast fitness is not above 0.5.
Next, GUUCCGAUGACGUAAUGGUAACGCGUCUCCCUCCUAAGGAUAAGACUGUGGGUUCGAGUCCCGUACGGAACG: 0.615.
On to GUUCCGAUGGCGUAAUGGUAACGCGUCUCCCUCCUAAGGAGAAGACAGCGGGUUCGAGUCCCGUACGGAACG, for which the yeast fitness was determined as 0.643.
Next, GUUCCGAUGGCGUAAUGGUAACGCGUCACCCGCCUAAGGAGAAGACUGCCGGUCCGAGUCCCGUACGGAACG: not above 0.5; GUUCCGAUGGCGUAAUGGUAACGCGUCUCCCUACUAAGGAGAAGACUGCAGGUUCGAGUCGCGUACGGAACG: not above 0.5; GUUCCGAUCGCGUAAUCGUAACGCGUCUGCCUGCUAAGGACAAGACUGCGGGUUCGAGUCCCGUAUGGAACG: not above 0.5.
Next, GUUCCGAUGGCGUAAUGGUAACGCGUUUCCCUCCUAAGGAGAAGACUGCGGGUUUGAGUCCCGUACGGAACG: not above 0.5.
For the variant GUUCCGAAGGCGUAAUGGUAACGCAUCUCCCUCCUAAGGAGAAGACUGCGGGUUCGAGUCCCGUACCGAACG, the yeast fitness is not above 0.5.
In the case of GUUCCGAUGGCGUAAUGGUAACGCGUCUCCCCCCUAAGGAGAAGACUGCGGGUUCGAGUCCCGUACGGAACG, the yeast fitness came out at 0.764.
Consider GUUCCGAUGGCGUAAUGGUAACGCGUCUCCCACCUAAGGAGAAGACUGCGGGUUCGAGUCCCGUACGGAACG, for which the yeast fitness turned out to be 0.588.
In the case of GUUCCGAUGGCGUAAUGGUAACGCGUCUCCCGGCUAAGGAGAAGACUGCGGGUUCGAGUCCCGUACGGAUCG, the yeast fitness is not above 0.5.
GUUCCGAUGGCGUAAUGGUAACGCGUCUCCCUCGUAAGGAGAAGACUGCGGGCUCGAGUCCCGUACGGAACG: the yeast fitness worked out at 0.726.
Regarding GUUCCGAUGGCGUAAUGGUAACGCGUCUCCCGACUAAGGAGAAGACUGCGGGUUCGAGUCCGGUAUGGAACG, the yeast fitness is not above 0.5.
